Measured values from ChEMBL document CHEMBL3576830, “Exploiting the Polypharmacology of ß-Carbolines to Disrupt O. volvulus Molting” (ACS Med Chem Lett, 2015).
Calls of active or inactive are those of the source. The calls are words filed in the database; no cut-off is given here.

Assays:
[1] = target: T1, Chitinase (Onchocerca volvulus) (UniProt Q25615); experiment: Inhibition of L3 larval stage of Onchocerca volvulus chitinase using 4-methylumbelliferyl-N-N'-N''-beta-chitotrioside as substrate assessed as release of 4-methylumbelliferone at 10 uM measured for 10 mins by fluorescence assay; type: tissue-based
T1 sequence (whole entry): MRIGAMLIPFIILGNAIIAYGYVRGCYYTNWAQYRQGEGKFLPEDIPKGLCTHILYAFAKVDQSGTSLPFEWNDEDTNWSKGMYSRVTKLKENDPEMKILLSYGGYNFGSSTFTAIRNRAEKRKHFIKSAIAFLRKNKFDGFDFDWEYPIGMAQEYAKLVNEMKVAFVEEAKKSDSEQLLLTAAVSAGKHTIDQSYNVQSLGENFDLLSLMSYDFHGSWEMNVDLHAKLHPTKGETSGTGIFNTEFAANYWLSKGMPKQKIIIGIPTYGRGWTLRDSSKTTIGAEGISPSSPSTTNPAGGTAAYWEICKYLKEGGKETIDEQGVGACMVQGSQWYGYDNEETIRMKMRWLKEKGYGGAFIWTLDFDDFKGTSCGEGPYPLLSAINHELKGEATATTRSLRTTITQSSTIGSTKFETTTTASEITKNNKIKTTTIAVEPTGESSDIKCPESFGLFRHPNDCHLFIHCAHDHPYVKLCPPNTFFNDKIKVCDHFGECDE
Outline: (§1)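 OvCHT1 activity read by fluorescence, inhibitors tested at 10 and 5 μM.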

[2] = target: T1, Chitinase (Onchocerca volvulus); experiment: Inhibition of L3 larval stage of Onchocerca volvulus chitinase using 4-methylumbelliferyl-N-N'-N''-beta-chitotrioside as substrate assessed as release of 4-methylumbelliferone at 5 uM measured for 10 mins by fluorescence assay; outline: as §1
HEK-293T [3] = experiment: Mitochondrial uncoupling activity in HEK293T/17 cells at 50 uM after 30 mins by TMRE staining-based fluorescence assay; type: functional, cell-based; conditions: Homo sapiens
Outline: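 HEK 293T/17 cells incubated with 50 μM compound, then stained with TMRE to detect mitochondrial membrane depolarization, read in a microplate fluorescence assay. Reported as mean fluorescence intensity ± SD (n = 3). Unstained cells served as negative control and 0.5% DMSO as positive control. CCCP served as reference protonophore.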

Chitinase [4] = target: T2, Chitinase (Onchocerca volvulus, UniProt Q25615); experiment: Competitive inhibition of L3 larval stage of Onchocerca volvulus chitinase using 4-methylumbelliferyl-N-N'-N''-beta-chitotrioside as substrate assessed as release of 4-methylumbelliferone measured for 10 mins by Dixon plot analysis
T2 sequence (Q25615 whole entry): T1 sequence (whole entry)

Entamoeba histolytica = experiment: Inhibition of Entamoeba histolytica chitinase using 4-methylumbelliferyl-N-N'-N''-beta-chitotrioside as substrate assessed as release of 4-methylumbelliferone at 10 uM measured for 10 mins by fluorescence assay
Caenorhabditis elegans [5] = experiment: Drug level in late stage L4 Caenorhabditis elegans treated with 2-(Cyclopropylmethyl)-7-methoxy-1-methyl-9H-pyrido[3,4-b]indol-2-ium bromide at 10 uM after 6 hrs by LC-MS analysis; type: ADME, organism-based; conditions: in vivo
Outline: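 Late-stage L4 C. elegans were exposed to 10 μM compound (equivalent to 2 nmol/mg worm) for 6 h. Worm homogenates were quantified by LC–MS and expressed as nmol/mg worm, mean ± SD, n = 3.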

[6] = target: T3, Endochitinase (Brugia malayi) (UniProt P29030); experiment: Inhibition of Brugia malayi chitinase using 4-methylumbelliferyl-N-N'-N''-beta-chitotrioside as substrate assessed as release of 4-methylumbelliferone at 10 uM measured for 10 mins by fluorescence assay
T3 sequence (whole entry): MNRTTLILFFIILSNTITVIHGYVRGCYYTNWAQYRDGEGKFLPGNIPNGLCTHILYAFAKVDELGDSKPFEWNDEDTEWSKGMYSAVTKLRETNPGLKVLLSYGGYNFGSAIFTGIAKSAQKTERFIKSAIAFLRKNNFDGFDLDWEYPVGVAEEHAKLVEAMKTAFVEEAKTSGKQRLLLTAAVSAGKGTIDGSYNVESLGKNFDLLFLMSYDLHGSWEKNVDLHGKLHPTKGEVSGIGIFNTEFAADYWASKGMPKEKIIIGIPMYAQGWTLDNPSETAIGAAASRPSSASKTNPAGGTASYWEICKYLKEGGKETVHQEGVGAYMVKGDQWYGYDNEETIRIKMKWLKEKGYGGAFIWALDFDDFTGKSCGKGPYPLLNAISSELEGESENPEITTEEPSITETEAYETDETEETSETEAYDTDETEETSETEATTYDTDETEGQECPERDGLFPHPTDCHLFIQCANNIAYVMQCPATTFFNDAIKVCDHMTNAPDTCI

Chitinase [7] = target: T2, Chitinase; experiment: Inhibition of L3 larval stage of Onchocerca volvulus chitinase using 4-methylumbelliferyl-N-N'-N''-beta-chitotrioside as substrate assessed as release of 4-methylumbelliferone measured for 10 mins by fluorescence assay
Onchocerca volvulus [8] = experiment: Antionchocerciasis activity against L3 larval stage of Onchocerca volvulus assessed as inhibition of parasite molting at 10 uM treated for 24 hrs prior to complete medium and PBMC addition measured after 6 days by inverted microscopic analysis; type: functional
Outline: (§2)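 O. volvulus L3 larvae in wells, 2−3 wells per condition with on average 5−10 larvae each, exposed to inhibitor. Molting counted and expressed as percent molting.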

Caenorhabditis elegans [9] = experiment: Drug metabolism in late stage L4 Caenorhabditis elegans assessed as formation of 7-methoxy-1-methyl-9H-pyrido[3,4-b]indole at 10 uM after 6 hrs by LC-MS analysis; type: ADME, organism-based; conditions: in vivo
Outline: (§3)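 Late-stage L4 C. elegans incubated 6 h with 10 μM inhibitor (equivalent to 2 nmol/mg worm). Worm homogenates quantified by LC−MS and also searched for metabolites (7-O-dealkylation, aromatic ring and N²-oxidation products). Uptake expressed as nmol/mg worm, mean ± SD, n = 3.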

Caenorhabditis elegans [10] = experiment: Drug uptake in late stage L4 Caenorhabditis elegans at 10 uM after 6 hrs by LC-MS analysis; type: ADME, organism-based; conditions: in vivo; outline: as §3
HEK-293T [11] = experiment: Cytotoxicity against HEK293T/17 cells at 5 uM after 0.5 to 24 hrs by MTS assay; type: cell-based; conditions: human
Onchocerca volvulus [12] = experiment: Antionchocerciasis activity against L3 larval stage of Onchocerca volvulus assessed as inhibition of parasite molting at 1 uM treated for 24 hrs prior to complete medium and PBMC addition measured after 6 days by inverted microscopic analysis; type: functional; outline: as §2
Caenorhabditis elegans [13] = experiment: Drug metabolism in late stage L4 Caenorhabditis elegans assessed as formation of 7-O-dealkylated, aromatic ring, and N2-oxidized metabolite at 10 uM after 6 hrs by LC-MS analysis; type: ADME, organism-based; conditions: in vivo; outline: as §3
Onchocerca volvulus [14] = experiment: Antionchocerciasis activity against L3 larval stage of Onchocerca volvulus assessed as prevention of L3 cuticle shedding at 100 uM treated for 24 hrs prior to complete medium and PBMC addition measured after 6 days by inverted microscopic analysis; type: functional, organism-based
Outline: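 O. volvulus L3 larvae in 2–3 wells, on average 5–10 larvae per well; read-out is percent molting across the wells.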

O=S(=O)(Nc1ccccc1)c1ccc2[nH]c3cnccc3c2c1
inhibition [1]: inactive

Cc1c2[nH]c3ccccc3c2cc[n+]1C
inhibition [1]: inactive

Cc1nccc2c3ccccc3n(CC3CC3)c12
inhibition [2]: inactive

COc1ccc2c(c1)[nH]c1c(C)nccc12 [HARMINE]
Activity (HEK-293T [3]): Active
Ki (Chitinase [4]): 3.78 µM
inhibition (Entamoeba histolytica): inactive
Drug uptake (Caenorhabditis elegans [5]): 0.052 nmol/mg
inhibition [6]: inactive
IC50 (Chitinase [7]): 7.06 µM
inhibition at 10 µM (Onchocerca volvulus [8]): 57%

COc1ccc2c(c1)[nH]c1c(C)[n+](CC3CC3)ccc12.[Br-]
Activity (HEK-293T [3]): Active
Drug metabolism (Caenorhabditis elegans [9]): metabolite_detected
inhibition (Entamoeba histolytica): inactive
inhibition [6]: inactive
IC50 (Chitinase [7]): 3.57 µM
Drug uptake (Caenorhabditis elegans [10]): 0.033 nmol/mg
inhibition (Onchocerca volvulus [8]): Active
Activity (HEK-293T [11]): Non-toxic
inhibition (Onchocerca volvulus [12]): inactive
Drug metabolism (Caenorhabditis elegans [13]): metabolite_notdetected

Cc1ccc(NS(=O)(=O)c2ccc3[nH]c4cnccc4c3c2)cc1
inhibition [1]: inactive

Cc1nccc2c1[nH]c1cc(OCC3CC3)ccc12
inhibition [1]: inactive

Cc1nccc2c3ccccc3n(C)c12
inhibition [1]: inactive

CCNS(=O)(=O)c1ccc2[nH]c3cnccc3c2c1
inhibition [1]: inactive

O=S(=O)(Nc1ccc(Cl)cc1)c1ccc2[nH]c3cnccc3c2c1
inhibition [1]: inactive

c1ccc2c(c1)[nH]c1cnccc12 [NORHARMANE]
Activity (HEK-293T [3]): inactive
Activity (Onchocerca volvulus [14]): Active
IC50 (Chitinase [7]): 8.46 µM
inhibition (Onchocerca volvulus [8]): inactive

Cc1[nH]ccc2c1[nH]c1cc(=O)ccc12 [HARMOL]
Activity (HEK-293T [3]): Active
inhibition (Entamoeba histolytica): inactive
inhibition [6]: inactive
IC50 (Chitinase [7]): 7.08 µM
inhibition at 10 µM (Onchocerca volvulus [8]): 61%

Cc1c2[nH]c3ccccc3c2cc[n+]1Cc1ccc(Cl)cc1
inhibition [2]: inactive

Cc1nccc2c3ccccc3n(Cc3ccccc3)c12
inhibition [1]: inactive

Cc1nccc2c1[nH]c1ccccc12 [HARMAN]
Activity (HEK-293T [3]): inactive
Activity (Onchocerca volvulus [14]): Active
IC50 (Chitinase [7]): 7.33 µM
inhibition (Onchocerca volvulus [8]): inactive

Cc1c2[nH]c3ccccc3c2cc[n+]1Cc1ccc(C(F)(F)F)cc1
inhibition [1]: inactive

COc1ccc2c3ccnc(C)c3n(Cc3ccc(Cl)cc3)c2c1
inhibition [1]: inactive

Cc1nccc2c1[nH]c1cc(OCc3ccc(Cl)cc3)ccc12
inhibition [1]: inactive

COc1ccc2c3ccnc(C)c3n(CC3CC3)c2c1
inhibition [1]: inactive

N#CC(C#N)=NNc1cccc(Cl)c1
Activity (HEK-293T [3]): Active

Cc1nccc2c3ccc(OCc4ccc(Cl)cc4)cc3n(Cc3ccc(Cl)cc3)c12
Activity (HEK-293T [3]): inactive
inhibition (Entamoeba histolytica): inactive
inhibition [6]: inactive
Activity (Onchocerca volvulus [14]): Active
IC50 (Chitinase [7]): 2.08 µM
inhibition (Onchocerca volvulus [8]): inactive

Cc1c2[nH]c3ccccc3c2cc[n+]1Cc1ccccc1
inhibition [1]: inactive

Cc1nccc2c3ccccc3n(Cc3ccc(Cl)cc3)c12
inhibition [1]: inactive

Cc1c2[nH]c3ccccc3c2cc[n+]1CC1CC1
inhibition [2]: inactive

COc1ccc2c(c1)[nH]c1c(C)[n+](Cc3ccc(Cl)cc3)ccc12.[Br-]
Activity (HEK-293T [3]): Active
IC50 (Chitinase [7]): 3.49 µM
Drug uptake (Caenorhabditis elegans [10]): 0.22 nmol/mg
inhibition (Onchocerca volvulus [8]): Active
Activity (HEK-293T [11]): Non-toxic
inhibition at 1 µM (Onchocerca volvulus [12]): 45%

O=S(=O)(NC1CCCC1)c1ccc2[nH]c3cnccc3c2c1
inhibition [1]: inactive

Cc1c2[nH]c3cc(OCc4ccc(Cl)cc4)ccc3c2cc[n+]1Cc1ccc(Cl)cc1.[Br-]
Activity (HEK-293T [3]): Active
Ki (Chitinase [4]): 0.98 µM
inhibition (Entamoeba histolytica): Active
inhibition [6]: Active
IC50 (Chitinase [7]): 1.43 µM
inhibition (Onchocerca volvulus [8]): Active
Activity (HEK-293T [11]): Non-toxic
inhibition at 1 µM (Onchocerca volvulus [12]): 27%
